The record followed here is PMC6482957 (Nature structural & molecular biology, 2018).

The subject of assay [1] is p300-ZZ. Nature of the assay: 1H,15N HSQC NMR titration, p300-ZZ. It is filed as binding, human. In short, it runs like this: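 Human p300 ZZ (aa 1663–1713) carried an N-terminal His-tag and was expressed in BL21(DE3) RIL in M9 with 15NH4Cl and 0.05 mM ZnCl2. Induction was 0.2 mM IPTG, overnight at 18 °C. Protein was Ni-NTA purified and the tag cleaved. 0.1 mM sample in 20 mM Tris-HCl pH 7.0, 100 mM NaCl, 5 mM DTT, 8% D2O. Unlabeled HAT domain (1:2) was added first, then H3 peptide; chemical shift changes were monitored at 298K.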

Assay [2] deals with chromatin in H1299 cells. Briefly: Chromatin association of FLAG-p300BRPHZT. In kind it is cell-based, human. The settings on record: H1299 stable cells, ChIP-western and salt fractionation. In short, it runs like this:
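H1299 cells stably expressing FLAG-p300-BRPHZT variants were used. For protein-ChIP, cells were formaldehyde-crosslinked and nuclear lysates sonicated, then pulled down overnight at 4 °C on anti-FLAG M2 agarose. Beads were washed in low-salt, high-salt and LiCl buffers, and bound protein was read by western blot. For salt fractionation, cells were swollen in hypotonic HEPES buffer and nuclei isolated, then nuclei were extracted 30 min at 4 °C in glycerol wash buffer with 75 mM NaCl and the supernatant collected.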

The subject of assay [3] is chromatin of H1299 cells (FLAG, H3K18ac, H3K27ac). Briefly: ChIP-seq / ChIP-qPCR in H1299 stable cells. In kind it is cell-based, human. The settings on record: for Chromatin binding / H3K18ac and H3K27ac occupancies: ChIP-seq, H1299. Put shortly:
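H1299 cells (RPMI, 10% FBS) were lentivirally transduced with FLAG-p300-BRPHZT (wild type or mutant) and blasticidin-selected for 4–6 days. Cells were crosslinked with 1% formaldehyde for 10 min, quenched with 125 mM glycine, and nuclei were lysed in 1% SDS buffer and sonicated. Chromatin was immunoprecipitated overnight at 4 °C with 2–4 μg antibody, washed in low-salt, high-salt and LiCl buffers, and reverse-crosslinked. DNA went to SYBR qPCR (IgG or H3 normalization, two negative-control loci) or sequencing.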
For orientation: In qPCR the cycle at which signal appears reflects the starting amount.

Assay [4] relates to histone acetylation in H1299 cells. Briefly: Histone acetylation levels in H1299 stable cells. The settings on record: n = 3; for H3K4, H3K9 and H4 acetylation / Increase of H3K18 and H3K27 acetylation: p300-BRPHZT. In kind it is cell-based, human.
For assay [5], the target named is T1, p300 HAT-ZZ domain (aa 1287–1713, Y1467F) (human, UniProt Q09472 1287-1713, Y1467F).
T1 sequence: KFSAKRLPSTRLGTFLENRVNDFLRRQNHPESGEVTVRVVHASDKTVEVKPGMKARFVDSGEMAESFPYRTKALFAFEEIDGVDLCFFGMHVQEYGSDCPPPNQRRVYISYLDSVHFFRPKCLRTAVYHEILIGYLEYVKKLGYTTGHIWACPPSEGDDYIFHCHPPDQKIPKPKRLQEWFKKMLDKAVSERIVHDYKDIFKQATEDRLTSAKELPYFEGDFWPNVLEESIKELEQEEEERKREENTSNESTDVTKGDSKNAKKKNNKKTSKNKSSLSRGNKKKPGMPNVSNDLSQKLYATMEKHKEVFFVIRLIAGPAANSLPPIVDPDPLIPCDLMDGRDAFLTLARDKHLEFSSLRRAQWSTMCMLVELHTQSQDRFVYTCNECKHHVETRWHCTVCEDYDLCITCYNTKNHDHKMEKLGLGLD
Nature of the assay: NMR titration.

Assay [6] deals with T2, human p300 ZZ domain (aa 1663–1713) (human, UniProt Q09472 1663-1713).
T2 sequence: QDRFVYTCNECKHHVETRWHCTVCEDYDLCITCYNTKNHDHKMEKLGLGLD
Nature of the assay: NMR titration.

The subject of assay [7] is BD-RING-PHD (BRP) region of p300. Nature of the assay: 1H,15N HSQC NMR titration, p300 BD-RING-PHD. In kind it is binding, human. The settings on record: 15N-labeled BD-RING-PHD, 298K, pH 7.0.

Changes are numbered by the printed parent chain. Names may count otherwise.

H4_1–9(Ser1): H4_1–9(Ser1) (SGRGKGGKG): the “Binding to p300-ZZ” value in assay [1] (authors' conclusion from NMR titration) is given as “almost negligible binding”.

B1: N1671A: p300 BRPHZT loss-of-function mutation of ZZ (protein)
chain: TQSSPAPGQSKKKIFKPEELRQALMPTLEALYRQDPESLPFRQPVDPQLLGIPDYFDIVKSPMDLSTIKRKLDTGQYQEPWQYVDDIWLMFNNAWLYNRKTSRVYKYCSKLSEVFEQEIDPVMQSLGYCCGRKLEFSPQTLCCYGKQLCTIPRDATYYSYQNRYHFCEKCFNEIQGESVSLGDDPSQPQTTINKEQFSKRKNDTLDPELFVECTECGRKMHQICVLHHEIIWPAGFVCDGCLKKSARTRKENKFSAKRLPSTRLGTFLENRVNDFLRRQNHPESGEVTVRVVHASDKTVEVKPGMKARFVDSGEMAESFPYRTKALFAFEEIDGVDLCFFGMHVQEYGSDCPPPNQRRVYISYLDSVHFFRPKCLRTAVYHEILIGYLEYVKKLGYTTGHIWACPPSEGDDYIFHCHPPDQKIPKPKRLQEWYKKMLDKAVSERIVHDYKDIFKQATEDRLTSAKELPYFEGDFWPNVLEESIKELEQEEEERKREENTSNESTDVTKGDSKNAKKKNNKKTSKNKSSLSRGNKKKPGMPNVSNDLSQKLYATMEKHKEVFFVIRLIAGPAANSLPPIVDPDPLIPCDLMDGRDAFLTLARDKHLEFSSLRRAQWSTMCMLVELHTQSQDRFVYTCAECKHHVETRWHCTVCEDYDLCITCYNTKNHDHKMEKLGLGLDDESNNQQAAATQSPGDSRRLSIQRCIQSLVHACQCRNANCSLPSCQKMKRVVQHTKGCKRKTNGGCPICKQLIALCCYHAKHCQENKCPVPFCLNIKQKLRQQQLQHRLQQAQMLRR
modifications: left off: FLAG, end not stated, kept
Take B1: in assay [2], the “Association of p300 BRPHZT with chromatin” value (“Association of p300 BRPHZT” for short) is on record as “substantially reduced”. Also, in assay [3], the Chromatin binding result is on record as “incapable of gaining the chromatin binding”; the “H3K18ac and H3K27ac occupancies” value is “no increase”. Moreover, in assay [4], the “H3K4, H3K9 and H4 acetylation” value is listed as “without affecting”; the “Increase of H3K18 and H3K27 acetylation” value was “greatly attenuated”.

B2: N1132A: p300 BRPHZT BD mutation that abrogates acetyllysine binding (protein)
chain: B1 chain with N98A, A637N
modifications: left off: FLAG, end not stated, kept
With B2, the “Association of p300 BRPHZT” value in assay [2] is “substantially reduced”. The “p300-BRPHZT occupancy and H3K18ac and H3K27ac levels at target gene regions” value in assay [3] (ChIP-qPCR, H1299, n = 3) was “decrease”.

B3: D1690A (protein)
chain: B1 chain with A637N, D656A
modifications: left off: FLAG, end not stated, kept
With B3, the “Association of p300 BRPHZT” value in assay [2] was “substantially reduced”. Further, in assay [3], the Chromatin binding entry was “incapable of gaining the chromatin binding”; the “H3K18ac and H3K27ac occupancies” value is on record as “no increase”. Further, in assay [4], the “H3K4, H3K9 and H4 acetylation” value is given as “without affecting”; the “Increase of H3K18 and H3K27 acetylation” value was “greatly attenuated”.

B4: WT p300-BRPHZT: p300 BD-RING-PHD-HAT-ZZ-TAZ2 region (BRPHZT, amino acids 1035–1830) (protein)
chain: B1 chain with A637N
modifications: left off: FLAG, end not stated, kept
As to B4, the “H3K18ac and H3K27ac occupancies” value in assay [3] is given as “evident increase”. In assay [3] (M2 Flag antibody, H1299, MACS p ≤1e−8), the “Number of p300-BRPHZT binding sites (FLAG ChIP-seq)” value turned out to be 679. Also, the “Global levels of acetylation at all sites tested” value in assay [4] (whole cell extract) is given as “increased”.

B5: p300 BD-RING-PHD region (aa 1047–1278) (domain or fragment)
chain: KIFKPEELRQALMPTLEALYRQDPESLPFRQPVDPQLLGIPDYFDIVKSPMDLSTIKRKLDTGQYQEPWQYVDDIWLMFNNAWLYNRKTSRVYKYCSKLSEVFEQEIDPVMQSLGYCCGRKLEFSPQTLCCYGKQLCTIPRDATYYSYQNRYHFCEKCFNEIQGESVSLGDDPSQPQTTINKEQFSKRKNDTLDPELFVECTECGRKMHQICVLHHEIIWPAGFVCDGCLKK
With B5, the binding result in assay [5] is on record as “binds”.

As for VRTKQT [H3A1V1–6], the “fold reduction in binding against the peptide with Ala1” value in assay [6] was around 3 fold.

B6: HAT-ZZ: HAT-ZZ domain (aa 1287–1713, Y1467F) (protein)
chain: T1 sequence
modifications: left off: His-tag, N-terminal, cleaved
As to B6, the “Interaction with BD-RING-PHD” value in assay [7] was “weakened”.

B7: HAT domain: p300 HAT domain (aa 1287–1663, Y1467F) (protein)
chain: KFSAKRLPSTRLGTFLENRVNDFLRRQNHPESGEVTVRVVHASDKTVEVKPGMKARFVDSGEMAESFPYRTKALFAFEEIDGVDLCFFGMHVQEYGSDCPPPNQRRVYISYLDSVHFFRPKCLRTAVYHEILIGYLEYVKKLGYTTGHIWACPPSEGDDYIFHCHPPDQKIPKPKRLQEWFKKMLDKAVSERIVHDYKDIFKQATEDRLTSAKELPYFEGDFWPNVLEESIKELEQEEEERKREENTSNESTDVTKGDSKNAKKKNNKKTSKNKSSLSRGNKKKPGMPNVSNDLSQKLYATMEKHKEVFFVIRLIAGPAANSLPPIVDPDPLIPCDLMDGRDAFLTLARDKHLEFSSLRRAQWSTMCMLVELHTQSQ
modifications: left off: His-tag, N-terminal, cleaved
As to B7, the “Resonance perturbations in p300-ZZ in presence of HAT domain” value in assay [1] (HSQC, 298K, pH 7.0, HAT (1:2 molar ratio) added first, then peptide) was “very small changes in ZZ”. For the same molecule, in assay [1] (HSQC, p300-ZZ with unlabeled HAT (1:2 molar ratio)), the “Interaction between isolated HAT and ZZ domains” value is “interact only weakly”. The “Interaction with BD-RING-PHD” value in assay [7] is recorded as “rapid disappearance of resonances”.
